MrgX1 agonist = activates human MrgX1 receptor signaling; MrgX1-HEK293 cells, Fluo-4 calcium fluorescence, agonist mode; hits give high values; B-score at 10 µM; 0.44% of 310,000 active; AID 588627;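 active = calcium response B-score plate-corrected fluorescence ratio at least 3 library SD, with starting fluorescence B-score inside 5 SD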
Target sequence (Q96LB2 whole entry, looked up): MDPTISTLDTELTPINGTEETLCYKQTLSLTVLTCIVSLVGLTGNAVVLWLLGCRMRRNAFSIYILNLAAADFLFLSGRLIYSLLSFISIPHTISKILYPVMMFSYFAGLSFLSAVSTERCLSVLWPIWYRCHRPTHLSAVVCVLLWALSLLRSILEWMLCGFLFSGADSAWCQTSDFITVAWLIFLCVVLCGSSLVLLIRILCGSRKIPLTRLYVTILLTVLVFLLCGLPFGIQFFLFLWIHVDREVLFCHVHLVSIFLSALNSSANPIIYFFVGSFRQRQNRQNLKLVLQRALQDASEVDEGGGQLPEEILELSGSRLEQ
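Assay system: stable human MrgX1 HEK293 cell line. Quantity: 15,000 cells per well. Schedule: cells plated overnight, dye loaded 0.5 h 37 °C, 0.5 h room temperature. Detection: Fluo-4 NW calcium-flux fluorescence, kinetic read. Read-out basis: peak-minus-minimum fluorescence over baseline, converted to B scores. Control set: positive and negative control wells on each plate.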
RGS4 inh = inhibitors of human RGS4; B-score at 10 µM; 0.45% of 310,000 active; P49798; HEK293 M3R/RGS4 inducible, Fluo-4 calcium flux; hits give high values; triggered by carbachol at its EC20; AID 463165;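 active = B-score, a plate-corrected calcium signal, over three deviations above library mean, with baseline fluorescence within five deviations of library mean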;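 also: RGS4 expression induced by doxycycline in cells with stable M3 receptor; B-score is computed from the integrated fluorescence ratio over baseline after carbachol; higher B-score means a larger calcium signal and so more RGS4 inhibition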
Target sequence (P49798 whole entry, looked up): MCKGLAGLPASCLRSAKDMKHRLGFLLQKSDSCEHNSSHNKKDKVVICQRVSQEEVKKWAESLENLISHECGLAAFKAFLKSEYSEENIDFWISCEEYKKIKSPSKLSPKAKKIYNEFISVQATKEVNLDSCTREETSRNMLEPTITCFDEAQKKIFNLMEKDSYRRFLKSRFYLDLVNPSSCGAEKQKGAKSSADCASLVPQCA
MrgX1 PAM = allosterically activates human MrgX1 receptor signaling. MrgX1-HEK293, Fluo-4 calcium flux, FDSS; hits give high values. Q96LB2. AID 588675. B-score at 10 µM. 0.63% of 310,000 active;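 active = plate-corrected calcium response at least 3 library SD above typical, normal starting fluorescence, not activating the receptor alone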;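 also: compound read alongside a low EC10 to EC30 dose of BAM8-22 agonist; peak minus trough fluorescence over baseline measured at the second addition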
MrgX1 antag = blocks BAM8-22 activation of human MrgX1 receptor. Q96LB2. MRGX1-HEK293 calcium flux, Fluo-4, BAM8-22 antagonism; hits give low values. B-score at 10 µM. 1.3% of 310,000 active. AID 588676;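 active = calcium-response B-score plate-corrected more than 3 library SD below zero, starting fluorescence within 5 deviations, no agonist response on first addition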;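 also: peak minus trough fluorescence over baseline after final BAM8-22 challenge near maximal dose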
KCC2 mod = modulators of human KCC2 chloride dependent transport | B-score of Tl+ flux slope (higher = more flux/activation; lower = inhibition) at 10 µM | KCC2 cells, thallium flux FluoZin-2 fluorescence | 2.2% of 190,000 active;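 active = thallium flux slope and its plate-corrected score both differing from the plate sample mean at a set confidence after two filtering rounds, in either direction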;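 also: slope of fluorescence scaled to starting intensity during 10 to 20 s after thallium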
RGS4 pot = potentiators or activators of RGS4. HEK293 M3R/inducible RGS4, carbachol calcium flux Fluo4; hits give low values. B-score at 10 µM. 0.92% of 310,000 active. AID 463111;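 active = B-score of the integrated calcium signal more than 4 SD below the library mean, with starting fluorescence not abnormally high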;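 also: negative B-score means reduced calcium response which marks RGS4 activation or potentiation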
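test system = HEK293 cells with stable M3R and inducible RGS4 | schedule = recording 10 s baseline at 1 Hz, 100 s post-agonist | technique = Fluo4-AM (2 µM) calcium-flux fluorescence, kinetic read | measure = Agonist-evoked peak-minus-minimum fluorescence over baseline, integrated ratio, B score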
RGS4 act valid = RGS4 activation, validation assay | shares compounds with RGS4 pot | HEK293 M3R/RGS4 inducible, carbachol calcium flux Fluo4 | inhibition, % at 10 µM | 89% of 1,100 active;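 active = inhibition above 3 SD of the buffer control wells, cut at about 41% in these data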;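 also: signal is the integrated peak-minus-minimum Fluo4 fluorescence over baseline ratio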
RGS4 act ctr = counter-screen for RGS4 activators: effect in non-induced cells. shares compounds with RGS4 pot. HEK293 M3R non-induced RGS4, Fluo4 calcium flux; after carbachol challenge at its EC90. inhibition, % at 10 µM. 82% of 1,100 active;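 active = inhibition exceeding 3 SD of buffer-only control wells, cut at about 26% in these data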;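 also: percent drop in integrated peak-minus-baseline over baseline Fluo4 ratio after carbachol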
An asterisk follows results filed as active. Hits are enriched below; roughly 4.7% of the tested compounds scored in any of these assays.

What do the screens show for `CCOC(=O)c1ccc(NC(=S)N2CCSC2c2ccc(Br)cc2)cc1` (configuration not stated)?
MrgX1 agonist: inactive; RGS4 inh: inactive; MrgX1 PAM: inactive; MrgX1 antag: inactive; KCC2 mod: -0.77; RGS4 pot: -8.1*; RGS4 act valid: 92*; RGS4 act ctr: 91*

How did COc1ccc(/C=C(\C#N)C(=O)N2COCC2(C)C)cc1 do in these assays?
MrgX1 agonist: inactive; RGS4 inh: inactive; MrgX1 PAM: inactive; MrgX1 antag: inactive; RGS4 pot: inactive

What do the screens show for `COc1ccc(N2CCN(C(=O)COC(=O)COc3ccc(C#N)cc3)CC2)cc1`?
MrgX1 agonist: inactive; RGS4 inh: inactive; MrgX1 PAM: inactive; MrgX1 antag: inactive; RGS4 pot: inactive

How did O=C(NCc1ccccn1)c1nc(Cn2cc([N+](=O)[O-])cn2)no1 do in these assays?
MrgX1 agonist: inactive; RGS4 inh: inactive; MrgX1 PAM: inactive; MrgX1 antag: inactive; RGS4 pot: inactive

What do the screens show for `CCOc1cc(/C=C2\C(=N)N3N=C(CC)SC3=NC2=O)ccc1OCCOc1ccc(NC(C)=O)cc1`?
MrgX1 agonist: inactive; RGS4 inh: inactive; MrgX1 PAM: inactive; MrgX1 antag: inactive; RGS4 pot: inactive

What do the screens show for `CC(NC(=O)C1CSC2(C)CCC(=O)N12)c1ccccc1Cl` (configuration not stated)?
MrgX1 agonist: inactive; RGS4 inh: inactive; MrgX1 PAM: inactive; MrgX1 antag: inactive; RGS4 pot: inactive

What do the screens show for `N=C1c2ccccc2CN1c1ccc(S(=O)(=O)N2CCCCC2)cc1`?
MrgX1 agonist: inactive; RGS4 inh: inactive; MrgX1 PAM: inactive; MrgX1 antag: inactive; KCC2 mod: 0.57; RGS4 pot: -8.8*; RGS4 act valid: 75*; RGS4 act ctr: 36*

What do the screens show for `CCOC(=O)C(=CNc1cc(Cl)c(-c2ccco2)c(Cl)c1)C(=O)OCC`?
MrgX1 agonist: inactive; RGS4 inh: inactive; MrgX1 PAM: inactive; MrgX1 antag: inactive; KCC2 mod: 0.7; RGS4 pot: -7.8*; RGS4 act valid: 82*; RGS4 act ctr: 84*

What do the screens show for `CC(=O)c1ccc(N2CCN(CC(O)COC(c3ccccc3)c3ccccc3)CC2)cc1` (configuration not stated)?
MrgX1 agonist: inactive; RGS4 inh: inactive; MrgX1 PAM: inactive; MrgX1 antag: inactive; RGS4 pot: -7.7*; RGS4 act valid: 62*; RGS4 act ctr: 84*

How did CCCC1Oc2ccccc2C(=O)N(CC(=O)c2ccc3c(c2)OCCO3)C1=O (configuration not stated) do in these assays?
MrgX1 agonist: inactive; RGS4 inh: inactive; MrgX1 PAM: inactive; MrgX1 antag: inactive; RGS4 pot: -9*; RGS4 act valid: 58*; RGS4 act ctr: 0

Results for Cc1nc(C)n(C(C)CNS(=O)(=O)c2ccc(C)c(C)c2)n1 (configuration not stated) ?
MrgX1 agonist: inactive; RGS4 inh: inactive; MrgX1 PAM: inactive; MrgX1 antag: inactive; RGS4 pot: inactive

How did Cc1ccccc1NC(=O)c1cccc2nc3ccccc3nc12 do in these assays?
MrgX1 agonist: inactive; RGS4 inh: inactive; MrgX1 PAM: inactive; MrgX1 antag: inactive; KCC2 mod: -0.13; RGS4 pot: -7.8*; RGS4 act valid: 86*; RGS4 act ctr: 59*

What do the screens show for `COc1ccc(-n2c(=S)[nH]c3cc(C(=O)Nc4ccc(F)cc4)ccc3c2=O)c(OC)c1`?
MrgX1 agonist: inactive; RGS4 inh: inactive; MrgX1 PAM: inactive; MrgX1 antag: inactive; RGS4 pot: inactive

Results for CC(/C=N/n1c(-c2n[nH]c3c2CCC3)n[nH]c1=S)=C\c1ccco1 ?
MrgX1 agonist: inactive; RGS4 inh: inactive; MrgX1 PAM: inactive; MrgX1 antag: inactive; KCC2 mod: -0.02; RGS4 pot: -9*; RGS4 act valid: 93*; RGS4 act ctr: 90*

Results for CCN(CC)C1CCN(C(=O)c2cc(COc3cccc4cccnc34)on2)C1 (configuration not stated) ?
RGS4 inh: inactive; RGS4 pot: -9.2*; RGS4 act valid: 90*; RGS4 act ctr: 75*

Results for CC(CC(=O)N1CCN(c2ccccc2)CC1)S(=O)(=O)c1ccc2c(c1)NC(=O)CO2 (configuration not stated) ?
MrgX1 agonist: inactive; RGS4 inh: inactive; MrgX1 PAM: inactive; MrgX1 antag: inactive; RGS4 pot: inactive

Results for O=C(Nc1ccc(C(=O)OC2CCCCC2)cc1)c1ccncc1 ?
MrgX1 agonist: inactive; RGS4 inh: inactive; MrgX1 PAM: inactive; MrgX1 antag: inactive; RGS4 pot: inactive

How did OCC1(Cc2ccccc2)CCN(Cc2ccc(-c3ccco3)cc2)CC1 do in these assays?
MrgX1 agonist: inactive; RGS4 inh: inactive; MrgX1 PAM: inactive; MrgX1 antag: inactive; KCC2 mod: 1.5; RGS4 pot: -10*; RGS4 act valid: 90*; RGS4 act ctr: 52*

Results for CN(Cc1ccccc1O)CC1CCCN(CCc2ccc(Cl)cc2)C1 (configuration not stated) ?
MrgX1 agonist: inactive; RGS4 inh: inactive; MrgX1 PAM: inactive; MrgX1 antag: inactive; RGS4 pot: -10*; RGS4 act valid: 94*; RGS4 act ctr: 73*

Results for CCOc1cnc(-c2c(-c3c(Cl)cccc3Cl)noc2C)o1 ?
MrgX1 agonist: inactive; RGS4 inh: inactive; MrgX1 PAM: inactive; MrgX1 antag: inactive; KCC2 mod: -0.009; RGS4 pot: -8.5*; RGS4 act valid: 90*; RGS4 act ctr: 61*

How did CC(C)c1ccc(OCc2ccc(C(=O)N3CCCC3)o2)cc1 do in these assays?
MrgX1 agonist: inactive; RGS4 inh: inactive; MrgX1 PAM: inactive; MrgX1 antag: inactive; RGS4 pot: -12*; RGS4 act valid: 83*; RGS4 act ctr: 84*

How did Cc1nc(N2CCN(c3ccccc3O)CC2)c2c(-c3ccccc3)csc2n1 do in these assays?
MrgX1 agonist: inactive; RGS4 inh: inactive; MrgX1 PAM: inactive; MrgX1 antag: inactive; RGS4 pot: -11*; RGS4 act valid: 90*; RGS4 act ctr: 34*

Compound activity from PubChem BioAssay.
